Compound activity deposited in PubChem by several laboratories.
L major viab: inhibitors of Leishmania major promastigote growth. Leishmania major promastigotes, resazurin fluorescence viability. inhibition, % at 10 µM. actives 9% (n = 200,000); in the data active = inhibition above about 50%;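 also: promastigotes grown with compound for 44 hours at 28 °C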
SKKanGAS inh: blocks kanamycin growth of S. pyogenes SKKanGAS strain; BacTiter-Glo, 6 h; inhibition, % at 7.5 µM; actives 1.3% (n = 300,000); AID 1662;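 active = mean replicate score, as percent of positive control median, at least 50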;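 also: strain carries kanamycin resistance gene driven by streptokinase promoter and grows in 40 µg/ml kanamycin; loss of luminescence reflects streptokinase promoter inhibition or plain growth inhibition; 0% = median of DMSO wells and 100% = positive control at its reference dose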
T cruzi inh: T. cruzi replication inhibition. AID 1885. T. cruzi beta-gal in NIH3T3, luminescence, 90 h. actives 1.4% (n = 300,000). inhibition, % (no concentration beside the values);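 active = mean inhibition across valid replicates above about 55%, limit read from the data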;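 also: signal also drops with host cell toxicity which is not excluded here; 0% = plate median of DMSO wells and 100% = zero luminescence signal; higher percent means less beta-gal luminescence so fewer parasites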
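System: mouse NIH/3T3 fibroblasts infected with β-gal-expressing T. cruzi Tulahuen C4 / Input: NIH/3T3 cells, 5,000 per well / Buffer or medium: Low-serum DMEM with 2% FBS / Probe or stimulus: 5000 reporter trypomastigotes per well / Schedule: ≥90 h infection period, 3 h prior cell attachment / Measured by: GalScreen luminescence, 60 min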
CSC inhib: cancer stem cell inhibition; actives 1.1% (n = 300,000); cancer stem cell-like cells viability, luminescence; inhibition, % at 7.5 µM; in the data active = inhibition above about 75%; tested in HMLE shEcad cells
Beta cell apopt: beta cell apoptosis inhibition; INS-1E cytokine-induced death, ATP luminescence, 48 h; percent of positive-control rescue, neutral wells zero; protection from apoptosis, % (test concentration not listed); actives 0.8% (n = 300,000);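 active = Every replicate reaches about 75%, or at least half do and their mean reaches it too, limit read from the data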;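 also: 0% = cytokine-treated negative control wells and 100% = positive control rescue; higher means more ATP so stronger rescue from cytokine killing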
Mdm2 MdmX PPI: inhibitors of human Mdm2/MdmX interaction; O15151+Q00987; SaOS-2 split-luciferase Mdm2/MdmX complementation, luminescence; inhibition, % at 8 µM; actives 3% (n = 330,000);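 active = inhibition of at least 50% at 8 µM in the primary screen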
Mdm2-MdmX conf: human Mdm2/MdmX binding inhibition, confirmed; shares compounds with Mdm2 MdmX PPI; luminescent assay; inhibition, % at 8 µM; actives 55% (n = 10,000); AID 489028; in the data active = inhibition above about 40%
Full FLuc ctr: counter-screen for Mdm2/MdmX inhibitors: full-length luciferase; shares compounds with Mdm2 MdmX PPI; inhibition, % at 8 µM; actives 77% (n = 6,200); SaOS-2 full-length luciferase counterscreen, luminescence;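 active = mean inhibition at 8 µM reaching about 37%, which flags the compound as non-specific, limit read from the data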;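 also: p53-null SaOS-2 cells with luciferase driven by a doxycycline-inducible promoter; compound on cells about two nights before reading with doxycycline added after day one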
* marks the source's active call; other numbers are inactive results; u = inconclusive; x = not tested or not shown. In the library only some 9.4% were active in any assay of this set; here they are far more common.

SMILES	L major viab	SKKanGAS inh	T cruzi inh	CSC inhib	Beta cell apopt	Mdm2 MdmX PPI	Mdm2-MdmX conf	Full FLuc ctr
COc1ccc(CC2(CO)CCN(Cc3cccn3-c3ccccn3)CC2)cc1	-1	8	5	17	3	-14	x	x
CC(C)CCN1C(=O)c2ccc(C(=O)Nc3ccc(Br)cc3C(=O)O)cc2C1=O	x	u	0	12	x	17	x	x
CC1(C)CC(=O)c2cnc(NC(=O)CSC(=S)N3CCCCC3)nc2C1	x	-4	-2	-5	-2	14	x	x
Cc1ccccc1[C@@]1(C)ON(c2ccccc2C(F)(F)F)C1=O	x	x	x	4	-5	81*	34	x
O=C(CCCN1C(=O)/C(=C/c2ccccc2Cl)SC1=S)NNC(=O)c1ccncc1	x	-11	3	-9	-8	1	x	x
N/C(=N\OC(=O)c1ccc2c(c1)OCO2)c1ccc(Cl)cc1	3	2	24	-4	3	82*	17	x
COCCCNC(=O)C[C@H]1C[C@H](C(=O)N(C(C)C)C(C)C)[C@@]2(C)c3[nH]c4cc(CCC(=O)N(C)C)ccc4c3CCN2C1=O	x	x	x	x	x	19	x	x
Cc1nnsc1-c1onc(C)c1C(=O)Nc1cc(Cl)cc(Cl)c1	x	27	23	25	77*	76*	16	x
COc1cc(C(CC(=O)Nc2ccc(C)cn2)N2Cc3ccccc3C2=O)cc(OC)c1OC (centres undefined)	x	0	6	12	-5	9	x	x
Cn1ncc(SCc2ccccc2)c(Cl)c1=O	x	-2	-47	-7	6	52*	18	x
CC(C)Oc1ccc2c(=O)c(-c3ccccc3)coc2c1	-5	-5	12	3	7	-269	x	x
CC(NC(=O)c1c(O)c2ccccc2n(C)c1=O)c1ccccc1 (centres undefined)	x	-1	14	-6	1	-5	x	x
CCOC(=O)C1=C(C)N(C[C@@H]2CC[C@@H](Cc3ccc(-c4ccccc4)cc3)O2)C(=O)NC1c1cccc([N+](=O)[O-])c1 (some centres undefined)	x	x	x	x	x	44	x	x
CCOC(=O)c1c(NC(=O)c2cc(C)on2)c2cc([N+](=O)[O-])ccc2n1C	x	-5	x	14	27	85*	6	x
CCCCNc1c(-c2ccc(SC(C)CC)cc2)nc2cnccn12 (centres undefined)	x	x	x	107*	14	52*	11	x
O=C(COC(=O)CCC(=O)c1cccs1)NC(=O)c1ccc(OC(F)F)cc1	-7	-18	-8	-25	-8	8	x	x
CCc1cc2cc3c(cc2nc1SCC(=O)Nc1cc(C)on1)OCO3	-4	1	-65	-10	23	81*	8	x
CCOc1ccccc1/C=N\Nc1cnn(Cc2ccccc2)c(=O)c1Cl	17	35	56*	-3	-2	53*	24	x
COc1cccc(NC(=O)CSc2nc3c([nH]c4ccccc43)c(=O)n2C)c1	1	0	21	-11	28	55*	10	x
CC(C)C[C@H]1CN=C(Nc2ccccc2)N1CC1CCC(C)CC1 (some centres undefined)	x	1	23	2	25	29	x	x
Cn1nnnc1Sc1ncnc2scc(Br)c12	x	x	x	u	-5	99*	32	x
Cc1ccccc1NC(=O)c1ccc(-c2ccc(Cl)cc2Cl)o1	39	12	7	47	1	27	x	x
COc1ccccc1-c1cc(-c2ccccc2)nc(SC(C(N)=O)c2ccccc2)c1C#N (centres undefined)	3	3	46	12	41	93*	58*	19
CCCC(=O)NC(c1ccccc1Cl)c1ccc2cccnc2c1O (centres undefined)	x	18	52	109*	99*	87*	89*	53*
Cc1cccc([C@@H]2[C@@H]3C(=O)N(Cc4ccccc4)C(=O)[C@@H]3[C@]3(Cc4ccccc4)C(=O)N(c4ccc(C(F)(F)F)cc4)C(=O)N23)c1	x	-1	21	11	10	99*	100*	49*
Oc1c(Cl)cc(CN2CCOCC2)c2cccnc12	x	x	x	x	29	78*	84*	42*
